Only some compounds are listed: those with a hit (about 3.2% of all), similar ones and a draw of the others.
mABHD4 FP: ABHD4 inhibitors, primary screen, biochemical, fluorescence polarization, mouse. (Lyso)-N-acylphosphatidylethanolamine lipase (Mus musculus), Q8VD66. inhibition, % at 8.92 µM. hit rate 0.54% among 370,000. purified mABHD4, FP-Rh probe fluorescence polarization. AID 720543, 2013;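 active means inhibition exceeding the mean over every tested compound plus 3 SD, cut at about 30% in these data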;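 further: 0% = plate median of compound wells and 100% = S159A mutant with DMSO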
Target sequence (Q8VD66 whole entry, looked up): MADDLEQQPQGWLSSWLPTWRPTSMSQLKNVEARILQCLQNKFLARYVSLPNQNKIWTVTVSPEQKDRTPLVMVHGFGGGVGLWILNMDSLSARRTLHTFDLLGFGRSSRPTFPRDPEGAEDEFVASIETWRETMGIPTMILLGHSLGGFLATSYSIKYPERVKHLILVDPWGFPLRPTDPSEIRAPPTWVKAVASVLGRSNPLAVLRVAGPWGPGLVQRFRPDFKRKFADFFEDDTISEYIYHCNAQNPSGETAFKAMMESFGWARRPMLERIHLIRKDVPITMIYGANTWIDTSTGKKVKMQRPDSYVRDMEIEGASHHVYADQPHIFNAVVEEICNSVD
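Test system: mABHD4 protein | Buffer or medium: HEPES pH 7.0 buffer, 150 mM NaCl, 0.01% Pluronic F-127 | Probe or stimulus: FP-Rh fluorescent activity-based probe, added after compound pre-incubation | Timing: Pre-incubation 45 min, probe exposure 60 min, at 25 °C | Technique: Fluorescence polarization, excitation 525 nm, emission 598 nm, BODIPY TMR filters | Repeats: Single well per compound (singlicate)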
DAGLB inh: DAGLB lipase inhibitors, primary screen, biochemical, fluorescence, HTS | Diacylglycerol lipase-beta (Homo sapiens), Q8NCG7 | HEK293T DAGLB membrane lysate, EnzChek fluorogenic substrate | inhibition, % at 5.17 µM | hit rate 0.059% among 340,000; in the data active means inhibition above about 34%;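 further: 0% = enzyme with vehicle and 100% = wells lacking enzyme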
LEDGF integ inh: blockers of LEDGF/p75-dependent integrase strand transfer – biochemical, TR-FRET, high throughput, primary screen. hit rate 0.64% among 370,000. AID 743269, 2014. inhibition, % at 3.7 µM. TR-FRET IN-LEDGF/p75 DNA integration, Eu/Cy5. HIV-1 integrase (with human LEDGF/p75);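 active means inhibition above the screen-wide mean plus 3 SD, cut at about 13% in these data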;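 further: signal is the Cy5 over europium emission ratio at 671 and 618 nm; 0% = plate median of compound wells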
PRMT1 FP inh: PRMT1 methyltransferase inhibitors, primary screen, biochemical, fluorescence polarization; Protein arginine N-methyltransferase 1 (Homo sapiens), Q99873; recombinant PRMT1, activity-based probe fluorescence polarization; inhibition, % at 2.79 µM; hit rate 1.3% among 370,000; AID 652257, 2013;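 active means inhibition above about 21% made by adding two undisclosed values, limit read from the data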
rCAG RNA binder: binders of r(CAG) RNA repeats, primary screen, biochemical, fluorescence; r(CAG) RNA repeat, TO-PRO-1 dye displacement fluorescence; hit rate 1.3% among 370,000; inhibition, % at 3 µM; AID 651821, 2012;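 active means inhibition above the plate cutoff, the mean of all test compounds on that plate plus 3 SD, cut at about 35% in these data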;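 further: 0% = DMSO alone and 100% = 100 µM mitoxantrone as full dye displacement; higher means more dye released from RNA so lower well fluorescence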
HTRA1 inh: HTRA1 serine protease inhibitors, primary screen, biochemical, fluorescence polarization, HTS | Q92743 | recombinant HTRA1, FP-rhodamine activity-based probe | inhibition, % at 5.96 µM | hit rate 0.5% among 340,000 | AID 504803, 2011; in the data active means inhibition above about 36%;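 further: 0% = enzyme with DMSO and 100% = wells lacking enzyme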
PRMT1 confirm: PRMT1 methyltransferase inhibitors, confirmation, biochemical, fluorescence polarization, triplicate. shares compounds with PRMT1 FP inh. recombinant His-PRMT1, activity-based probe fluorescence polarization. inhibition, % at 2.79 µM. hit rate 42% among 3,300;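 active means mean inhibition across replicates above the hit cutoff derived for the earlier primary screen, cut at about 22% in these data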
An asterisk follows results filed as active; x = not tested or not shown.

SMILES | mABHD4 FP | DAGLB inh | LEDGF integ inh | PRMT1 FP inh | rCAG RNA binder | HTRA1 inh | PRMT1 confirm
CN1/C(=C\C(=O)c2cccs2)Sc2ccccc21 | 8 | 3 | -2 | 42* | 2 | -5 | 5
COc1ccc(N2C(=O)CC(N3CCC(O)(c4ccc(Br)cc4)CC3)C2=O)cc1 (configuration not stated) | 1 | -2 | -2 | 50* | -4 | 3 | 2
Cc1ccc(NCC(=O)c2ccc([N+](=O)[O-])cc2)cc1 | x | 8 | x | x | x | 3 | x
Cc1ccccc1C(=O)NNC(=S)NC(=O)COc1ccccc1 | -8 | 2 | 3 | 44* | 0 | 1 | 9
COc1ccc(NC(=O)CSc2nnc(-c3cccnc3)o2)c(OC)c1 | -1 | -3 | -5 | 28* | -1 | 3 | 36*
CC1CCC(NC(=O)COC(=O)CSc2ccc(C(N)=O)cc2[N+](=O)[O-])CC1 (configuration not stated) | 4 | 5 | 1 | 14 | 4 | -2 | x
O=C(CSC(=O)c1ccccc1)Nc1ccccc1F | 4 | -2 | -1 | 29* | 2 | -1 | 26*
Oc1ccccc1/C=N/n1c(COc2ccccc2)n[nH]c1=S | -11 | 5 | -8 | 8 | 11 | 4 | x
O=C(NCc1ccc2c(c1)OCO2)c1ccco1 | 3 | 1 | 1 | -4 | 2 | -8 | x
NS(=O)(=O)c1ccc(NC(=S)NC2CCCC2)cc1 | 4 | 0 | -4 | 34* | 0 | 4 | 20
COc1cccc(C2NC(=O)NC(C)=C2C(=O)OCC2CCCO2)c1 (configuration not stated) | 0 | 0 | -1 | 6 | -2 | 1 | x
O=C(O)/C(=C\c1ccc(-c2ccc(F)cc2)o1)c1ccccc1 | 3 | 3 | -2 | 28* | 27 | -6 | 16
Cc1ccc(S(=O)(=O)N2[C@@H](c3ccccc3)C(C(=O)O)=CC[C@H]2c2cccc(C)c2)cc1 | 7 | 1 | 0 | 1 | 14 | -7 | x
O=C1CN(/N=C/c2ccc([N+](=O)[O-])o2)C(=O)N1 | 1 | x | 7 | 30* | 0 | x | -1
O=C(O)CN1C(=O)/C(=C/c2ccc(N3CCCCC3)o2)SC1=S | 8 | 1 | 4 | 38* | 25 | -4 | 37*
CC1CCN(S(=O)(=O)c2ccc3c(c2)N(C)C(=O)CC(=O)N3C)CC1 | 1 | -2 | -3 | 47* | 2 | 9 | 44*
Cc1ccc(NS(=O)(=O)c2cccc(C(=O)NNC(=O)NC3CCCCC3)c2)c(C)c1 | -12 | 1 | 2 | -5 | 8 | -3 | x
COc1ccc(N2C(=O)CC(N3CCN(c4ccc(S(C)(=O)=O)cc4)CC3)C2=O)cc1 (configuration not stated) | -4 | 1 | 0 | 4 | 3 | -5 | x
O=C(Nc1nc(-c2cccc([N+](=O)[O-])c2)cs1)c1cccc([N+](=O)[O-])c1C(=O)O | 5 | 3 | 2 | 4 | 19 | -1 | x
COC(=O)c1ccccc1S(=O)(=O)N1CCCC(c2nc3c(nnn3Cc3ccc(C)cc3)c(=O)[nH]2)C1 (configuration not stated) | -1 | 1 | -7 | 5 | 7 | -14 | x
COc1cc(NS(=O)(=O)c2ccc(NC(C)=O)cc2)nc(OC)n1 | 1 | -3 | 1 | 0 | 0 | 5 | x
O=C(NNC(=O)c1ccccc1Br)c1cccc(Cl)c1 | 5 | 1 | 2 | -6 | 0 | -4 | x
COc1ccc(Nc2nnc(SCc3cc(=O)n4ccsc4n3)s2)cc1 | 14 | 2 | 3 | 29* | 17 | 8 | 35*
COc1ccc(CCNC(=O)c2ccc(-c3ccc([N+](=O)[O-])cc3Cl)o2)cc1 | -1 | -3 | 2 | 28* | 13 | -29 | 1
CC(C)NC(=O)Cn1c(SCC(=O)c2ccc(F)cc2)nc2ccccc21 | 6 | 1 | 9 | 62* | 5 | -8 | 5
Cc1ccc(N2CC(C(=O)OCC(=O)c3ccc([N+](=O)[O-])cc3)CC2=O)cc1 (configuration not stated) | 4 | -2 | 1 | 29* | 2 | -1 | 48*
CC(=O)N1CCOC12CCN(Cc1ccccc1)CC2 | -2 | 0 | -1 | 1 | 1 | 4 | x

Screening results (PubChem BioAssay)
